Experimental findings from ChEMBL document CHEMBL2440064, “Synthesis and biological evaluation of 2-amino-5-aryl-3-benzylthiopyridine scaffold based potent c-Met inhibitors” (Bioorg Med Chem, 2013) are described below.

Assay [1] deals with BaF3. In words: Antiproliferative activity against mouse BAF3 cells expressing TPR/Met fusion protein after 72 hrs. To be noted: BaF3, 72 h. Format: functional, cell-based. The method, boiled down: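 Cells seeded in 96-well plates, exposed next day to a range of compound concentrations and cultured 72 h; proliferation read by sulforhodamine B or CCK-8. IC50 as mean ± SD (μM) from three separate experiments.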

Assay [2] relates to NCI-H441. The experiment in a line: Antiproliferative activity against human NCI-H441 cells after 72 hrs. To be noted: NCI-H441, 72 h.
The target of assay [3] is Epidermal growth factor receptor (Homo sapiens, UniProt P00533). The experiment in a line: Inhibition of EGFR (unknown origin) using poly (Glu, Tyr) 4:1 as substrate after 60 mins by ELISA. In a few lines: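 ELISA on wells precoated with 20 µg/mL poly(Glu,Tyr)4:1. Purified kinase with 10 µmol/L ATP in 50 mM HEPES pH 7.4, 50 mM MgCl₂, 0.5 mM MnCl₂, 0.2 mM Na₃VO₄, 1 mM DTT; 1% DMSO vehicle. 60 min at 37°C. Phosphotyrosine detected with PY99 antibody, then HRP anti-mouse IgG and o-phenylenediamine/H₂O₂, A490. Inhibition = [1−(A490/A490 control)]×100%; IC50 from curves.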
Sequence of Epidermal growth factor receptor (P00533 whole entry): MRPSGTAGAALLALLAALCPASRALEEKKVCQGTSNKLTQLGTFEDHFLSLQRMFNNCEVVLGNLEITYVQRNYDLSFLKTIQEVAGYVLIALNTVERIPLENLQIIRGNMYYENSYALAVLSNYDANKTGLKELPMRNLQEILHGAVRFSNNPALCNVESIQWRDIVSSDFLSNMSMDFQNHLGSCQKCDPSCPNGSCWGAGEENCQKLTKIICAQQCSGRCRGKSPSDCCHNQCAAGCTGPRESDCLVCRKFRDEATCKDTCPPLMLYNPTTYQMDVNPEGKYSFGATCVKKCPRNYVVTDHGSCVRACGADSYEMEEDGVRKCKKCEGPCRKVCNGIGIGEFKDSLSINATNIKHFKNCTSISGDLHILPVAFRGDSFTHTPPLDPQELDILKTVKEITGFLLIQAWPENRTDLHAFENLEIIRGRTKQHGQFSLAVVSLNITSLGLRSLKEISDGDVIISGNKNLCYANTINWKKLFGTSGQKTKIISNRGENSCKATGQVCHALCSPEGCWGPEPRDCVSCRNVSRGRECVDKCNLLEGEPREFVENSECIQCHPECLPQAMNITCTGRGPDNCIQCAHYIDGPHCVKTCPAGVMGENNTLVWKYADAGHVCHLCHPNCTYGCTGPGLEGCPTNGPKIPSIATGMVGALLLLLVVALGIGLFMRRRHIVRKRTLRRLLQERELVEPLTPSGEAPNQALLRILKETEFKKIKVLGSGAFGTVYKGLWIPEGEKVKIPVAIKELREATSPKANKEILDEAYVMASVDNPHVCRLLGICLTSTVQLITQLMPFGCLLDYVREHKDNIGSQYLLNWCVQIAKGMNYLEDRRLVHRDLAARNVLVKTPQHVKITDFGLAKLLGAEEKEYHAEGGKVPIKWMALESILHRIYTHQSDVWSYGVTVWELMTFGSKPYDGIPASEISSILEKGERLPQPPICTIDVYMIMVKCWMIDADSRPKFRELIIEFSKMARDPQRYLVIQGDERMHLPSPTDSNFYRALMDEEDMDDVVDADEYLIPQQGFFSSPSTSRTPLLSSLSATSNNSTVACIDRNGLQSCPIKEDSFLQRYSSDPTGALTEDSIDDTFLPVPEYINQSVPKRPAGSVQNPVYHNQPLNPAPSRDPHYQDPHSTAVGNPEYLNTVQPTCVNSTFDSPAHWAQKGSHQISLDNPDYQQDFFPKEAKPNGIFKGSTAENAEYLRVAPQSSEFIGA

By IC50 is commonly meant the concentration that inhibits the measured activity by half. Low readings indicate inhibition by little substance, high ones a need for much substance. On to `C[C@@H](Sc1cc(-c2cnn(C3CCNCC3)c2)cnc1N)c1c(Cl)ccc(F)c1Cl`, for which the IC50 in assay [1] is 580 nM; in assay [2], 15500 nM; in assay [3], over 1000 nM.
